Assay results from article PMC4987129 (Leukemia, 2015).

How the values were obtained:
mTOR = conditions: read-out: IC50, mTOR; biochemical; cited from earlier work
BTK = BTK (Homo sapiens, UniProt Q06187); conditions: cited from earlier work
MNK1 = MNK1 (Homo sapiens, UniProt Q9BUB5); conditions: cited from earlier work
SKM-1 = experiment: Anti-proliferation assay; type: cell-based, human; conditions: SKM-1, AML; 72 hours
U937 = experiment: Anti-proliferation assay; type: cell-based; conditions: U937, AML; 72 hours
HeLa = experiment: Anti-proliferation assay; type: cell-based
Ramos = experiment: Anti-proliferation assay; type: cell-based; conditions: B-lymphoma, 72 hours
U2932 = experiment: Anti-proliferation assay; type: cell-based
MEC-2 = experiment: Anti-proliferation assay; type: cell-based; conditions: MEC-2, CLL; 72 hours
Ramos cells = experiment: Signaling pathway effect examination; type: cell-based
How it was run: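 Ramos cells in RPMI with 10% FBS were treated with serially diluted test compound for 4 h. Cells were then harvested and lysed, and phosphorylation in the lysates was assessed by western blotting.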

Hs 505.T = experiment: Anti-proliferation assay; type: cell-based; conditions: CLL, 72 hours
DU-145 = experiment: Anti-proliferation assay; type: cell-based
REC-1 = experiment: Anti-proliferation assay; type: cell-based; conditions: REC-1, MCL; 72 hours
NALM6 = experiment: Anti-proliferation assay; type: cell-based, human; conditions: NALM6, ALL; 72 hours
NOMO-1 = experiment: Anti-proliferation assay; type: cell-based, human
NB4 = experiment: Anti-proliferation assay; type: cell-based, human; conditions: NB4, AML; 72 hours
HCT-116 = experiment: Anti-proliferation assay; type: cell-based
HEL = experiment: Anti-proliferation assay; type: cell-based
MEC-1 = experiment: Anti-proliferation assay; type: cell-based; conditions: MEC-1, CLL; 72 hours
K562 = experiment: Anti-proliferation assay; type: cell-based
OCI-AML3 = experiment: Anti-proliferation assay; type: cell-based, human
TMD8 = experiment: Anti-proliferation assay; type: cell-based
RV-1 = experiment: Anti-proliferation assay; type: cell-based
How it was run: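 RV-1 cells grown in DMEM with 10% FBS and 1% penicillin-streptomycin, seeded at 2500–3000/well for 12 h, then exposed to test compound at various concentrations for 72 h. Viability read by CellTiter-Glo luminescence and normalized to DMSO controls. Values are the mean of three independent measurements, with standard error <20%, and GI50 was derived by curve fitting.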

cancer cell lines = experiment: Anti-proliferation, comparison of BMX-IN-1 with QL-X-138; type: cell-based; conditions: Supplemental Table 3

MNK1, sequence (Q9BUB5 1-424 isoform Q9BUB5-2): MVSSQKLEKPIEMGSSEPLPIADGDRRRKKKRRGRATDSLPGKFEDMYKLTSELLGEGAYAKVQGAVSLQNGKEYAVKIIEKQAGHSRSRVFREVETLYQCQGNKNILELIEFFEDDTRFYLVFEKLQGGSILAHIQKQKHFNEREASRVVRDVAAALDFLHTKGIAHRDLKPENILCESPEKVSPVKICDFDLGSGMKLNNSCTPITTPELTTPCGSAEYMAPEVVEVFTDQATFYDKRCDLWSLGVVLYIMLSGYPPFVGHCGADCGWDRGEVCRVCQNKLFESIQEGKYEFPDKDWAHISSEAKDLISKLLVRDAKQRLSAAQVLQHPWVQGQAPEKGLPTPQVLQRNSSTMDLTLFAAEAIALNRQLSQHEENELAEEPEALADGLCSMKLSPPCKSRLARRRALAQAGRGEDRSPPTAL
BTK, sequence (Q06187 whole entry): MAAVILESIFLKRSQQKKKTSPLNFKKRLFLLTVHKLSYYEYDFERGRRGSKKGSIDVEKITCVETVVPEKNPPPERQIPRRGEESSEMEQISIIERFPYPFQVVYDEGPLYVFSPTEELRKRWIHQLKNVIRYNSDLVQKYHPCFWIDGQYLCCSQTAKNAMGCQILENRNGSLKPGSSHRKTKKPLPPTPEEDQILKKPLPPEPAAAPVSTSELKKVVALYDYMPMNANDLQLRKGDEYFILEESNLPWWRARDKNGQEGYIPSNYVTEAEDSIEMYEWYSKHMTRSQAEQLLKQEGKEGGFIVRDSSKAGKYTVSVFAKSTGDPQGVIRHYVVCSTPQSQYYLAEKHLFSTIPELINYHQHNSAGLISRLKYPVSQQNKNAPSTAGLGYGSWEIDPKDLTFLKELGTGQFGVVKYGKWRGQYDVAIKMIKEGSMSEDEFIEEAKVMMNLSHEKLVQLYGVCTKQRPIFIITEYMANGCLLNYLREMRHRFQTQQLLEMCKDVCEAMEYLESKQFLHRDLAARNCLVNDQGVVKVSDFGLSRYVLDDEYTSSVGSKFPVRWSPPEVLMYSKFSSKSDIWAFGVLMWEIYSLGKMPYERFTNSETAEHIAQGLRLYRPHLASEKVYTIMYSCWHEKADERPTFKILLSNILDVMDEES

In the case of `Nc1ccc(-c2ccc3ncc4ccc(=O)n(-c5cccc(C(F)(F)F)c5)c4c3c2)cn1` [Torin2, 9-(6-aminopyridin-3-yl)-1-(3-(trifluoromethyl)phenyl)benzo[h][1,6]naphthyridin-2(1H)-one], the IC50 (mTOR) is listed as 0.00025 µM, the “activity against BTK” value (BTK) is listed as “no apparent activity” and the “activity against MNK1” value (MNK1) is listed as “no apparent activity”.
`CC(=O)C1=C(O)C=C2Oc3c(C(N)=O)c(O)cc(O)c3[C@]2(C)C1=O` [Cercosporamide] gave a GI50 (SKM-1) greater than 10 µM, a GI50 (U937) of 3.9 µM and a GI50 (HeLa; Cervical, 72 hours) greater than 10 µM. For the same compound, the GI50 (Ramos) was greater than 10 µM, the GI50 (U2932; U2932, DLBCL, 72 hours) was greater than 10 µM and the GI50 (MEC-2) was greater than 10 µM. For the same compound, the “effect on MNK phosphorylation” value (Ramos cells; 4 hours) was “did not affect”, the “effect on phosphorylation of eIF4E S209” value (Ramos cells; at a concentration of 1 μM) was “suppressed” and the GI50 (Hs 505.T) was greater than 10 µM. For the same compound, the GI50 (DU-145; DU-145, Prostate, 72 hours) was greater than 10 µM, the GI50 (REC-1) was greater than 10 µM and the GI50 (NALM6) was greater than 10 µM. It also gave a GI50 (NOMO-1; NOMO-1, AML, 72 hours) greater than 10 µM, a GI50 (NB4) greater than 10 µM and a GI50 (HCT-116; HCT-116, Colon, 72 hours) greater than 10 µM. For the same compound, the GI50 (HEL; AML, 72 hours) was greater than 10 µM, the GI50 (MEC-1) was greater than 10 µM and the GI50 (K562; K562, CML, 72 hours) was greater than 10 µM. It also gave a GI50 (OCI-AML3; OCI-AML3, AML, 72 hours) greater than 10 µM, a GI50 (TMD8; TMD8, DLBCL, 72 hours) greater than 10 µM and a GI50 (RV-1; RV-1, Prostate, 72 hours) greater than 10 µM.
In the case of `C=CC(=O)N1CCC[C@@H](n2nc(-c3ccc(Oc4ccccc4)cc3)c3c(N)ncnc32)C1` [PCI-32765], the GI50 (HeLa; Homo sapiens, 72 h) is reported as greater than 10 µM, the GI50 (U2932; Homo sapiens, U2932, 72 h) is reported as greater than 10 µM and the “effect on MNK phosphorylation” value (Ramos cells; 4 hours) is reported as “did not affect”. The “effect on phosphorylation of PLCγ2 Y1217” value (Ramos cells; 4 hours) was “strongly blocked”, the GI50 (DU-145; Homo sapiens, DU-145, 72 h) was greater than 10 µM and the GI50 (NOMO-1; Homo sapiens, NOMO-1, 72 h) was greater than 10 µM. For the same compound, the GI50 (HCT-116; Homo sapiens, HCT-116, 72 h) was greater than 10 µM, the GI50 (HEL; Homo sapiens, 72 h) was 4 µM and the GI50 (K562; Homo sapiens, K562, 72 h) was greater than 10 µM. The GI50 (OCI-AML3; Homo sapiens, OCI-AML-3, 72 h) was greater than 10 µM, the GI50 (TMD8; Homo sapiens, TMD8, 72 h) was 0.002 µM and the GI50 (RV-1; RV-1, 72 h) was greater than 10 µM.
With `C=CC(=O)Nc1cc(-n2c(=O)ccc3cnc4ccc(-c5ccc(NS(C)(=O)=O)cc5)cc4c32)ccc1C` [BMX-IN-1] the “anti-proliferation activity in comparison to QL-X-138” value (cancer cell lines) was “weaker anti-proliferation activity”.
